The values that follow come from ChEMBL document CHEMBL1671813, “Discovery of potent competitive antagonists and positive modulators of the P2X2 receptor” (J Med Chem, 2011).

For assay [1], the target named is T1, P2X purinoceptor 2 (Rattus norvegicus) (UniProt P49653).
T1 sequence (whole entry): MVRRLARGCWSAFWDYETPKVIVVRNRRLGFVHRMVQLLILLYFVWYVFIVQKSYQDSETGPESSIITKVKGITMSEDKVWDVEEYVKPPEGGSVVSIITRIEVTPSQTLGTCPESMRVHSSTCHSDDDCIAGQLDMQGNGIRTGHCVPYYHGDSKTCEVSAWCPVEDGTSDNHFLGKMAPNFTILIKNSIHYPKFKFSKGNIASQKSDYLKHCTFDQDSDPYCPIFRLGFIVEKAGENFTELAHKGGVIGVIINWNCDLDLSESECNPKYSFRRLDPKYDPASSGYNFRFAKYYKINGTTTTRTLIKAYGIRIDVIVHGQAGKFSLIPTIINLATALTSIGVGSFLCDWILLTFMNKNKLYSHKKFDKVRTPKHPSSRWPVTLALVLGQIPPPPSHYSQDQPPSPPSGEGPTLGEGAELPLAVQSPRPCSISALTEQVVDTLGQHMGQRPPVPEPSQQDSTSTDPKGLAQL
The experiment in a line: Antagonist activity against rat P2X2 receptor expressed in Xenopus laevis oocyte assessed as potentiation of ATP-induced inward current at 100 nM by two-electrode voltage-clamp electrophysiology.

Another assay has as its target T2, P2X purinoceptor 2 (Rattus norvegicus, UniProt P49653).
T2 sequence (P49653 whole entry): T1 sequence (whole entry)
The experiment in a line: Positive modulator activity against rat P2X2 receptor expressed in Xenopus laevis oocyte assessed as maximum ATP-induced inward current by two-electrode voltage-clamp electrophysiology in presence of 10 uM ATP.

Assay [2] concerns the target T1, P2X purinoceptor 2 (Rattus norvegicus). The experiment in a line: Antagonist activity against rat P2X2 receptor expressed in Xenopus laevis oocyte assessed as maximum current amplitude by two-electrode voltage-clamp electrophysiology. In kind it is functional. Put shortly:
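Rat P2X2-expressing oocytes were voltage-clamped in Mg-ORi. Test compound at 100 nM was coapplied with 10 μM ATP. Current amplitude was expressed as a percentage of the current elicited by ATP alone (set at 100%).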

The target in the next assay is P2Y purinoceptor 2 (Homo sapiens, UniProt P41231). The experiment in a line: Antagonist activity against human P2Y2 receptor expressed in 1321N1 astrocytoma cells by calcium mobilization assay. In kind it is functional, cell-based. Put shortly: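 Astrocytoma cell lines stably transfected with human P2Y2, human P2Y4 or rat P2Y6 receptor. Inhibition of receptor-mediated intracellular calcium mobilization was measured.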
Chain of P2Y purinoceptor 2 (P41231 whole entry): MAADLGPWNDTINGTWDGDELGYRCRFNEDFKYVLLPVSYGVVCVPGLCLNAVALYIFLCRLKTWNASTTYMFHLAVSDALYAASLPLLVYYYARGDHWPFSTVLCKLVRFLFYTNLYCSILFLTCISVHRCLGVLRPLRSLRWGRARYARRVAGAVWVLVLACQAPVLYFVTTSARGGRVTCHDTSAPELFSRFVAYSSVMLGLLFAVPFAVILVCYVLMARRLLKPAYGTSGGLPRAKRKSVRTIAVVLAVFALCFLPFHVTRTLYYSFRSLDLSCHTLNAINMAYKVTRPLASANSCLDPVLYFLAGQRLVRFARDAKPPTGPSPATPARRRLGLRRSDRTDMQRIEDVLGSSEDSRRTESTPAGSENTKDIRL

Assay [3] has as its target P2Y purinoceptor 6 (Rattus norvegicus) (UniProt Q63371). The experiment in a line: Antagonist activity against rat P2Y6 receptor expressed in 1321N1 astrocytoma cells by calcium mobilization assay.

The structures appear in SMILES notation. The source made the active and inactive calls. The calls are words filed in the database; no cut-off is given here.

With `Nc1c(S(=O)(=O)O)cc(Nc2cccc(Oc3ccccc3)c2)c2c1C(=O)c1ccccc1C2=O`, the potentiation % in assay [1] stood at 132%. On P2X purinoceptor 2, the EC50 was determined as 0.489 µM. For the same molecule, the outcome in assay [2] was Active. The results for the concentration for half-maximal inhibition (IC50) (on P2Y purinoceptor 2; in assay [3]) were 10 µM and 4.56 µM, respectively.
